Sampled rows, rich in hits. Any-hit rate of the full collection: about 2.5%.
MEKK2mut PB1 HTS: signal of MEK5 binding to mutant human MEKK2 PB1 domain; bead flow cytometry, Alexa488-MEK5 binding to MEKK2 mutant; percent response, % at 10 µM; 0.35% of 290,000 active; AID 1530; in the data active means percent response above about 24%, passing the limit was not always enough
Rce1 inh: blocks yeast Ras-converting enzyme. Q03530. yeast membranes, quenched prenylated peptide cleavage fluorescence. calls only. 0.27% of 290,000 active;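 active means fall in fluorescence gain of 50% or more versus controls, with final raw signal at or below 3038400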;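 further: plate controls were neutral control wells for no effect and wells lacking membranes for full effect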
T cell HTS: modulates CD8 T cell binding to vesicles; 2C CD8+ T cell-vesicle binding, flow cytometry; stronger effect = lower value; 0.068% of 330,000 active; response (vesicle binding), % at 7 µM;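 active means response, share of CD8 T cells binding vesicles, and their 90th percentile fluorescence all below set limits, cut at about 80% in these data, passing the limit was not always enough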;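 further: values below 100% mean blocked vesicle binding to the CD8+ T cells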
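Read-out – percent CD8+ FL2 mean versus row control · System – murine 2C transgenic CD8+ T lymphocytes · Times – 1.5 h cell–vesicle binding at 37 °C, then 20 min icy labelling · Control set – naked vesicles low, QL9 vesicles with vehicle high · Detection – cytometric PE anti-B7-1 and Alexa647 anti-CD8 signals after 1% paraformaldehyde fixation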
MEKK3 PB1 HTS: MEKK3-MEK5 PB1 interaction, increase or decrease; bead-based flow cytometry, Alexa488-MEK5 binding to MEKK3; actives lie on both sides; 0 = blocked by unlabeled MEK5, 100 = vehicle; Q99759; 1.4% of 290,000 active; AID 1529; binding response (% of control), % at 10 µM;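 active means binding response more than 3 SD above or below the average of its plate-row segment, actives on both sides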;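 further: Alexa488 bead fluorescence after subtracting the streptavidin-only scavenger bead signal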
Target sequence (Q99759 whole entry, looked up): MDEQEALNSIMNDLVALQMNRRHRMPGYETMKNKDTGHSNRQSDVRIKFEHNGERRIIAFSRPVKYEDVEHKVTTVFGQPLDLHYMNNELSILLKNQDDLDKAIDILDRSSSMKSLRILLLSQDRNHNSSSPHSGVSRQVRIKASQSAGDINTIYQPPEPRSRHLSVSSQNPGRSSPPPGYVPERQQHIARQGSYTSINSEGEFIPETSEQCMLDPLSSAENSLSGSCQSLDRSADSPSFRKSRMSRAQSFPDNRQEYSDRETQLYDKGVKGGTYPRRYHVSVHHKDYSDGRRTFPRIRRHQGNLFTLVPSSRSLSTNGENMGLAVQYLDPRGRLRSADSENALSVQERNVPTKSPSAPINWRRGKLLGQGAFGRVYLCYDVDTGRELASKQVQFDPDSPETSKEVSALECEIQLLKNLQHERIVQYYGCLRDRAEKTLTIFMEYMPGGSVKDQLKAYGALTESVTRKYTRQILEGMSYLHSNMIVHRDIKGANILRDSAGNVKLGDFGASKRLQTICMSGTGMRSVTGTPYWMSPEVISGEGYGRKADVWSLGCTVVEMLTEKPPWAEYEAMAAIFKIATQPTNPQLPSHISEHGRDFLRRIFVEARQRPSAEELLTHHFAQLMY
MEKK2 WT-MEK5: raises or lowers MEK5 binding to wildtype human MEKK2 PB1 domain. Q9Y2U5. bead flow cytometry, Alexa488-MEK5 binding to MEKK2 WT; actives lie on both sides. binding response (% of control), % at 10 µM. 1.1% of 290,000 active; in the data active means binding response below about 67% or above about 130%
UCH37 DUB inh: blocks the human deubiquitinase UCH37; 0.33% of 330,000 active; purified proteasome/UCH37, Ub-AMC cleavage fluorescence; inhibition, % (concentration not given with the values); AID 588478; Q9Y5K5;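 active means mean inhibition over replicate wells above about 20%, limit read from the data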;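 further: 0% = compound-free wells with enzyme and 100% = wells lacking proteasome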
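Test system – human UCH37 enzyme supplied as purified proteasome complex · Incubation – 30 min preincubation with enzyme, 25 min cleavage at room temperature · Detection – AMC fluorescence from Ub-AMC cleavage, excitation 355 nm, emission 460 nm · Benchmarks – no-proteasome wells (full inhibition) and compound-free wells (no inhibition)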
MEKK2wt confirm: raises or lowers MEK5 binding to wildtype human MEKK2, retest; binding response (% of control), % at 10 µM; bead flow cytometry, Alexa488-MEK5 binding to MEKK2 WT; actives lie on both sides; shares compounds with MEKK3 PB1 HTS; 2.4% of 5,900 active; AID 1892; in the data active means binding response below about 16% or above about 210%; inactive means in between
MEKK2mut-MEK5: signal of MEK5 binding to mutant human MEKK2, retest. shares compounds with MEKK3 PB1 HTS. bead flow cytometry, Alexa488-MEK5 binding to MEKK2 mutant. percent response, % at 10 µM. 2% of 5,900 active. AID 1893; in the data active means percent response mostly above about 71%, no sharp cut-off; inactive means mostly below about 38%;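 further: higher means compound restores mutant binding toward wildtype level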
MEKK3-MEK5 inh: confirmation of inhibitors of MEK5 binding to human MEKK3. binding response (% of control), % at 10 µM. shares compounds with MEKK3 PB1 HTS. AID 1894. 1.8% of 5,900 active. bead flow cytometry, Alexa488-MEK5 binding to MEKK3; stronger effect = lower value;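 active means binding response below 72% of control, or above a set upper limit, though filed actives all read lower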;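 further: 100% = DMSO only wells and 0% = binding blocked by excess unlabeled MEK5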
Numbers without * were called inactive; i = inactive; . = no result given; [ ] = dose if it differs, or a comment.

SMILES	MEKK2mut PB1 HTS	Rce1 inh	T cell HTS	MEKK3 PB1 HTS	MEKK2 WT-MEK5	UCH37 DUB inh	MEKK2wt confirm	MEKK2mut-MEK5	MEKK3-MEK5 inh
Cc1c2c(n3c(nc4ccccc43)c1C#N)N(CCN(C)C)CC2	-42	i	243	113	107	i	.	.	.
COc1cc(O)c(C(CC(=O)N2CCOCC2)c2cc(OC)c(OC)c(OC)c2)c(OC)c1 (stereo not given)	3	i	.	126	154*	1	97	2	101
O=C1C(NS(=O)(=O)c2ccc(Br)cc2)=C(N2CCCCC2)C(=O)c2ccccc21	0	i	358	100	94	14	.	.	.
C=Cn1cc[n+](CC(=O)c2ccc(Cl)c(Cl)c2)c1	3	i	185	95	99	2	.	.	.
Cn1ncc(Br)c1C(=O)N1CCCC1	7	.	353	106	110	.	.	.	.
O=C(NCCN1CCCCCC1)c1ccc(CS(=O)(=O)c2ccc(Br)cc2)o1	26*	i	225	99	169*	5	183	59	113
CN(C)c1ccc(C=NNC(=O)C2CC2c2ccccc2)cc1 (stereo not given)	.	.	.	.	.	-58	.	.	.
COc1ccc(-c2nn(-c3ccccc3)cc2C=NNC(=O)c2ccc3c(c2)OCO3)cc1	.	.	.	.	.	-1	.	.	.
COc1ccc(N2C(=O)C3ON(C4SC(=S)N(C)C4(C)C)C(c4ccc(Cl)cc4)C3C2=O)cc1 (stereo not given)	0	i	231	151*	108	.	99	-2	98
CCOCCCn1c(=NC(C)=O)c(C#N)cc2c(=O)n3ccccc3nc21	2	i	136	109	103	i	.	.	.
O=C(Nc1cccc(Cl)c1)N1CCN(C/C=C/c2ccccc2)CC1	16	i	194	107	139*	4	113	8	101
COc1ccc(Br)cc1CN1CCN(Cc2c[nH]c3ccccc23)CC1	27*	i	172	94	117	5	138	19	107
O=C(Nc1ccc(C2=NCCN2)cc1)c1ccc(Cl)c(C(=O)Nc2ccc(C3=NCCN3)cc2)c1	34	i	71	66*[inhibitor]	144*	.	130	12	102
O=C(Cn1cc(C=NNC(=O)c2ccccc2Br)c2ccccc21)Nc1ccc(F)cc1	.	.	.	.	.	0	.	.	.
CC(C)S(=O)(=O)c1nsc2nc(=O)c(/C=C3\C=Nc4ccccc43)c(N)n12	1	i	602	129*	110	-1	94	-1	97
COc1ccc(OC)c(S(=O)(=O)n2ccc(C)n2)c1	2	.	321	104	99	.	.	.	.
Cc1onc(-c2ccccc2)c1-c1csc(N/N=C/c2ccccc2)n1	-17	i	247	68*[inhibitor]	74	.	99	-1	99
C=CCc1ccccc1OCC(=O)O	-11	i	71	45*[inhibitor]	53	3	96	0	99
Brc1ccc(-n2cccc2C=Nn2cnnc2)cc1	.	.	.	.	.	9	.	.	.
CC(=O)Nc1ccc(S(=O)(=O)Nc2cccc(NC(=O)c3ccco3)c2)cc1	-25	i	356	45*[inhibitor]	62	3	100	6	101
Oc1ccccc1-c1cc(-c2ccco2)[nH]n1	-1	i	900	103	96	4	.	.	.
Cc1sc2ncnc(N3CCC(C(=O)Nc4ccc(OC(F)F)c(Cl)c4)CC3)c2c1C	.	.	182	.	.	3	.	.	.
CCOc1ccc(/C=C2/Sc3ccc(C(=O)N4CCOCC4)cc3N(C)C2=O)cc1OC	-9	i	112	88	93	2	.	.	.
COc1ccccc1CCc1nnc(CCC(=O)NC(C)Cc2cccc(C)n2)o1 (stereo not given)	2	i	50	101	104	4	.	.	.
O=C(NCCCN1CCCCCC1)C1CC(=O)N(CCc2ccccc2)C1 (stereo not given)	25*	i	163	81	147*	1	154	25	94
SMILES	MEKK2mut PB1 HTS	Rce1 inh	T cell HTS	MEKK3 PB1 HTS	MEKK2 WT-MEK5	UCH37 DUB inh	MEKK2wt confirm	MEKK2mut-MEK5	MEKK3-MEK5 inh
COc1ccc(C)cc1N(C(=O)c1ccc(F)cc1)c1nc2ccccc2s1	6	i	453	92	98	0	.	.	.
N#CC(C#N)=Cc1cc2ccccc2nc1N1CCOCC1	0	i	272	135*	103	1	102	5	104
O=C(Cn1cnc2ccccc21)NN=Cc1ccc([N+](=O)[O-])cc1	.	.	.	.	.	1	.	.	.
O=C(c1cn(-c2ccccc2)nc1-c1cccs1)N1CCOCC1	1	i	237	103	100	2	.	.	.
CC(C)Oc1ccc(C(=O)N2CCCc3ccccc32)cc1	7	i	176	123*	117	4	102	2	105
COC(=O)CCCCC1SCC2NC(=O)NC21 (stereo not given)	-9	i	340	104	89	4	.	.	.
O=c1c2cc(Cl)ccc2oc2nc3n(c(=O)c12)CCCS3	-9	i	582	74*[inhibitor]	81	2	102	4	102
COc1ccccc1N(C)S(=O)(=O)c1ccc(C(=O)OCC(=O)Nc2ccccc2F)cc1	-16	.	233	46*[inhibitor]	45*[inhibitor]	0	94	0	99
CC1(C)Cc2c(C#N)c(N)sc(=S)c2CS1	-21	i	289	85	56*[inhibitor]	6	79	-10	97
Cc1ccccc1OCCNc1cc(N2CC(C)NC(C)C2)ccc1[N+](=O)[O-] (stereo not given)	47	i	441	120	198*	9	137	31	100
O=C(CSC(=S)N1CCCC1)c1ccccc1	-1	i	230	96	99	0	.	.	.
Fc1ccc(C=NNc2ccccn2)cc1	.	.	.	.	.	6	.	.	.
CSCCNC(=O)Nc1c(-c2c(Cl)cccc2Cl)noc1C	-26	.	343	67*[inhibitor]	86	5	102	4	102
COc1ccc(Nc2nc(-c3cc4cccc(OC)c4oc3=O)cs2)cc1	-2	i	289	99	92	3	.	.	.
CC(C)CCN(C)c1ccc(C=Nn2cnnc2)cc1	.	.	.	.	.	-17	.	.	.
COc1cc(C=NNc2nc(N3CCCC3)nc(N3CCCC3)n2)ccc1O	.	.	.	.	.	-1	.	.	.
O=C(Nc1cccc(Cl)c1)c1cccc(Oc2ccc([N+](=O)[O-])cc2Cl)c1	9	i	197	103	17*[inhibitor]	0	131	12	107

Compound activity as filed in PubChem BioAssay.
